High-throughput results: PubChem, The Scripps Research Institute Molecular Screening Center
mABHD4 FP – ABHD4 inhibitors, primary screen, biochemical, fluorescence polarization, mouse; inhibition, % at 8.92 µM; 370,000 compounds, 0.54% hits; purified mABHD4, FP-Rh probe fluorescence polarization; (Lyso)-N-acylphosphatidylethanolamine lipase (Mus musculus), Q8VD66;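 active means inhibition exceeding the mean over every tested compound plus 3 SD, cut at about 30% in these data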
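Test system: mABHD4 protein; Read-out basis: % inhibition; Incubation: 45 min + 60 min at 25 °C; Repeats: single replicate; Technique: fluorescence polarization with parallel and perpendicular emission, 525/598 nm; Compound: 8.92 µM, single dose; Benchmarks: full inhibition S159A mutant plus DMSO, zero as sample-well median.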
PAFAH1B2 FP inh – PAFAH1B2 enzyme inhibitors, primary screen, biochemical, fluorescence polarization, human; Platelet-activating factor acetylhydrolase IB subunit alpha2 (Homo sapiens), P68402; 340,000 compounds, 1.2% hits; recombinant PAFAH1B2, FP-rhodamine activity probe; AID 492953, 2010; inhibition, % at 3.39 µM;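 active means inhibition above the mean of all tested compounds plus 3 SD, cut at about 24% in these data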
HTRA1 inhibitor – HTRA1 serine protease inhibitors, primary screen, biochemical, fluorescence polarization, HTS; Q92743; recombinant HTRA1, FP-rhodamine activity-based probe; inhibition, % at 5.96 µM; 340,000 compounds, 0.5% hits; AID 504803, 2011; in the data active means inhibition above about 36%
Target sequence (Q92743 whole entry, looked up): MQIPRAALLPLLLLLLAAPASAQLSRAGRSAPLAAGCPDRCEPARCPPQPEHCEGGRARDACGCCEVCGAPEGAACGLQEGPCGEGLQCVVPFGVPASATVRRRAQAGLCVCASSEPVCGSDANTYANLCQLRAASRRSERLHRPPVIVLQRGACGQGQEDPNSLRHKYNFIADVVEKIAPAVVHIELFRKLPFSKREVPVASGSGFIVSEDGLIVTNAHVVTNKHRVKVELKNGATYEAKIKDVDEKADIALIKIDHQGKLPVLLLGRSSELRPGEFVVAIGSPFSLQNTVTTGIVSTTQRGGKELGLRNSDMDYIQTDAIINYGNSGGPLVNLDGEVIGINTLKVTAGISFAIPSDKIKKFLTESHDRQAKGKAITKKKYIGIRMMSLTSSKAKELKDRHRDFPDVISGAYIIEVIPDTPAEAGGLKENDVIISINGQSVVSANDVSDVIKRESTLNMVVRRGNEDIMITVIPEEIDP
PAFAH2 inh – PAFAH2 enzyme inhibitors, primary screen, biochemical, fluorescence polarization, human; Platelet-activating factor acetylhydrolase 2, cytoplasmic (Homo sapiens), Q99487; recombinant PAFAH2, FP-rhodamine activity probe; inhibition, % at 3.39 µM; 340,000 compounds, 0.99% hits;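 active means inhibition above the mean over all tested compounds plus 3 SD, cut at about 30% in these data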;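 further: inhibitors block probe labeling of enzyme so polarization drops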
PAFAH1B3 FP inh – PAFAH1B3 enzyme inhibitors, primary screen, biochemical, fluorescence polarization, human; Platelet-activating factor acetylhydrolase IB subunit alpha1 (Homo sapiens), Q15102; recombinant PAFAH1B3, FP-rhodamine probe; inhibition, % at 3.39 µM; 340,000 compounds, 0.28% hits; AID 492972, 2010;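 active means inhibition above the screen-wide average of all tested compounds plus 3 SD, cut at about 25% in these data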
pPAFAH inh – pPAFAH enzyme inhibitors, primary screen, biochemical, fluorescence polarization, human; Platelet-activating factor acetylhydrolase (Homo sapiens), Q13093; recombinant pPAFAH, FP-rhodamine probe fluorescence polarization; inhibition, % at 3.39 µM; 330,000 compounds, 1.5% hits;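 active means inhibition above the mean inhibition across the screen plus 3 SD, cut at about 25% in these data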;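 further: inhibitors block binding of the rhodamine activity-based probe so polarization drops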
Of the large screens only hits and unclear results are named; the others gave an inactive call. Only some compounds are listed: those with a hit (about 2.8% of all), similar ones and a draw of the others.

Nc1cccc(Nc2ccccc2)c1	none
O=C(c1cccc(NS(=O)(=O)c2ccc(Br)cc2)c1)N1CCN(c2ccccc2O)CC1	PAFAH1B2 FP inh 25 (no result: pPAFAH inh)
Cc1ccc(CN=C2NC(=O)C(CC(=O)NCCc3ccccc3)S2)cc1 (configuration not stated)	PAFAH1B2 FP inh 42 (no result: mABHD4 FP)
CC(C)CN1C(=O)C[C@@]2(C(=O)N(C)c3ccc(NS(=O)(=O)c4ccc(F)cc4)cc32)C1c1ccccc1 (some centres not stated)	none (no result: PAFAH1B2 FP inh, HTRA1 inhibitor, PAFAH2 inh, PAFAH1B3 FP inh, pPAFAH inh)
COC(=O)[C@]12C[C@H](CC(=O)N3CCSCC3)C(=O)N(Cc3cccc4ccccc34)C1=C[C@H](C(C)C)O[C@@H]2C1CC1	none (no result: PAFAH1B2 FP inh, HTRA1 inhibitor, PAFAH2 inh, PAFAH1B3 FP inh, pPAFAH inh)
Clc1cccc(-c2ccc(/C=N/n3cnnc3)o2)c1	none
Cn1ccc(C(=O)OCC(=O)Nc2cccc3ccccc23)n1	PAFAH2 inh 50
Cc1ccc(N/N=C(/Sc2nnnn2-c2ccccc2)C(=O)c2ccccc2)cc1	PAFAH1B2 FP inh 27
Cc1ccc(SCC(=O)O/N=C(\N)c2cccnc2)cc1	PAFAH1B2 FP inh 75 (no result: mABHD4 FP)
CCN(CC)C(=O)CC[C@H]1CC[C@]2(CCCN(C(=O)C3CCCC3)C2)O1	none (no result: PAFAH1B2 FP inh, HTRA1 inhibitor, PAFAH2 inh, PAFAH1B3 FP inh, pPAFAH inh)
Cc1cccc2nc(-c3ccco3)c(Nc3ccccc3)n12	none
COc1ccccc1/C=c1\sc2nc(-c3ccco3)nn2c1=O	pPAFAH inh 25.4 (no result: mABHD4 FP)
CCN(CC(=O)NCc1cccs1)C(=O)c1cccc(S(=O)(=O)Nc2cccc(C)c2)c1	pPAFAH inh 31
CCN1C(=O)/C(=C2/C(=O)N3c4c(cc(OC(C)=O)cc42)C(C)=CC3(C)C)SC1=S	none
O=C(N/N=C/c1c(O)ccc2ccccc12)Nc1ccccc1	pPAFAH inh 26.6 (no result: PAFAH1B2 FP inh, HTRA1 inhibitor, PAFAH2 inh, PAFAH1B3 FP inh)
O=C(/C=C/c1cccc(Cl)c1)c1ccc([N+](=O)[O-])o1	HTRA1 inhibitor 43
Cn1c(SCC(=O)Nc2ccccc2-c2ccccc2)nnc1-c1cnccn1	none (no result: PAFAH1B2 FP inh, HTRA1 inhibitor, PAFAH2 inh, PAFAH1B3 FP inh, pPAFAH inh)
C#CCNC(=O)C[C@H]1C(=O)N(Cc2ccc(OC)cc2)C2=CCCCC[C@@]21C(=O)OC	none (no result: PAFAH1B2 FP inh, HTRA1 inhibitor, PAFAH2 inh, PAFAH1B3 FP inh, pPAFAH inh)
COCCNC(=S)N(C)[C@H]1C[C@H]2c3[nH]c4c(-c5cccc(C)c5)cccc4c3CCN2C[C@H]1[C@H](C)O	none (no result: PAFAH1B2 FP inh, HTRA1 inhibitor, PAFAH2 inh, PAFAH1B3 FP inh, pPAFAH inh)
Cc1cccc(C(=O)O/N=C/c2ccc(Br)cc2)c1	PAFAH1B2 FP inh 37, PAFAH2 inh 73
CCOC(=O)N(C)[C@H]1C[C@H]2c3[nH]c4c(-c5ccc6c(c5)OCO6)cccc4c3CCN2C(=O)[C@H]1[C@H](C)O	none (no result: PAFAH1B2 FP inh, HTRA1 inhibitor, PAFAH2 inh, PAFAH1B3 FP inh, pPAFAH inh)
CC1CCN(c2ccccc2NC(=O)c2cc([N+](=O)[O-])ccc2N2CCOCC2)CC1	PAFAH1B2 FP inh 27
O=C(CSCC(=O)Nc1ccccc1)N/N=C/c1c(O)ccc2ccccc12	none
CCC(NC(=S)NCc1ccc(F)cc1)c1ccc(C(C)C)cc1 (configuration not stated)	PAFAH1B2 FP inh 29
COC(=O)C1CN(C2CCCC2)CCS(=O)(=O)N1Cc1cn(Cc2ccc(OC)cc2)nn1 (configuration not stated)	none (no result: PAFAH1B2 FP inh, HTRA1 inhibitor, PAFAH2 inh, PAFAH1B3 FP inh, pPAFAH inh)
COc1ccc(-c2cc(-c3nnc(SCc4cccc5ccccc45)n3N)[nH]n2)cc1	none (no result: PAFAH1B2 FP inh, HTRA1 inhibitor, PAFAH2 inh, PAFAH1B3 FP inh, pPAFAH inh)
COc1cc(/C=N/n2c(-c3cc(-c4ccccc4)n[nH]3)n[nH]c2=S)ccc1OCc1ccccc1	none (no result: PAFAH1B2 FP inh, HTRA1 inhibitor, PAFAH2 inh, PAFAH1B3 FP inh, pPAFAH inh)
Cc1ccc(-c2c(C(=O)Nc3ccccc3C)c(C)[nH]c(=S)c2C#N)o1	pPAFAH inh 27.3 (no result: PAFAH1B2 FP inh, HTRA1 inhibitor, PAFAH2 inh, PAFAH1B3 FP inh)
CCOc1ccc(NS(=O)(=O)c2ccc(-c3cnc(C4CC4)o3)cc2)cc1	pPAFAH inh 31
Nc1ncc(Br)cc1S(=O)(=O)NCCC(=O)NCCc1ccc(Cl)cc1	PAFAH1B2 FP inh 26
CCCCNC(=O)C[C@@H]1C(=O)N2CCCC3=C2[C@@]1(C(=O)OC)CCCC3	none (no result: PAFAH1B2 FP inh, HTRA1 inhibitor, PAFAH2 inh, PAFAH1B3 FP inh, pPAFAH inh)
COC(=O)C[C@H]1CC[C@@H]2[C@H](COc3ccc(NC(=O)c4ccccc4OC)cc3C(=O)N2C)O1	none (no result: PAFAH1B2 FP inh, HTRA1 inhibitor, PAFAH2 inh, PAFAH1B3 FP inh, pPAFAH inh)
CCCCCCCc1nc2c(=O)n(C)c3ccccc3c2o1	pPAFAH inh 31
Cn1c(=O)oc2cc(S(=O)(=O)N3CCN(CCO)CC3)ccc21	none (no result: PAFAH1B2 FP inh, HTRA1 inhibitor, PAFAH2 inh, PAFAH1B3 FP inh, pPAFAH inh)
Cc1cc(OCC(=O)Nc2ccc(N3CCCC3)cc2)cc(C)c1Cl	pPAFAH inh 26
CCC[C@H]1[C@@H](NC(=O)c2ccc(Cl)c(C(F)(F)F)c2)CC[C@@]23CCCN2C(=O)CCC[C@@H]13	none (no result: PAFAH1B2 FP inh, HTRA1 inhibitor, PAFAH2 inh, PAFAH1B3 FP inh, pPAFAH inh)
COc1ccc(N2CCN(C(=O)CCNC(=O)c3ccc(C(C)(C)C)cc3)CC2)cc1	PAFAH1B2 FP inh 64
Cc1ccc(C(=O)Oc2cc(C)[nH]c(=O)c2[N+](=O)[O-])cc1	pPAFAH inh 29
CC1(OC(=O)C2CCCC2)C(=O)C=C2C=C(c3ccsc3)N(Cc3ccco3)C=C2C1=O (configuration not stated)	pPAFAH inh 31 (no result: mABHD4 FP)
Cc1ccc(-c2csc(N)n2)cc1	PAFAH1B2 FP inh 70 (no result: pPAFAH inh)
Cc1ccc(-n2cccc2C(=O)NS(=O)(=O)c2ccc(C)cc2)cc1	PAFAH1B2 FP inh 28
S=C(NCc1ccc(Cl)cc1Cl)Nc1ccccc1	pPAFAH inh 33
CC(CCN1CCC(C(O)(c2ccccc2)c2ccccc2)CC1)Oc1ccc(F)cc1 (configuration not stated)	none (no result: PAFAH1B2 FP inh, HTRA1 inhibitor, PAFAH2 inh, PAFAH1B3 FP inh, pPAFAH inh)
CC(=O)c1cccc(NC(=O)CSc2ncc(C(=O)Nc3ccccc3)c(=O)n2C)c1	pPAFAH inh 30.9
COCC(=O)Nc1ncc(S(=O)(=O)c2ccc([N+](=O)[O-])cc2)s1	PAFAH1B2 FP inh 28
N#C/C(=C\c1coc2ccccc2c1=O)C(N)=S	none
COc1ccc([C@H]2[C@H](C(=O)C(C)(C)C)N3N=Cc4ccccc4C3[C@]23N=C(c2ccccc2)OC3=O)cc1 (some centres not stated)	none
COc1cc(CNC(C)c2ccccc2)cc(Br)c1OCc1ccccc1 (configuration not stated)	none
